KCNQ1 pot: human KCNQ1 channel potentiation or activation; 0.35% of 310,000 active; B-score at 10 µM; CHO-K1 KCNQ1, thallium flux FluxOR fluorescence; hits give high values;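 active means fluorescence ratio B-score, a plate-corrected score, at least three library SD, with initial intensity B-score within 5 SD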
Target sequence (P51787 whole entry, looked up): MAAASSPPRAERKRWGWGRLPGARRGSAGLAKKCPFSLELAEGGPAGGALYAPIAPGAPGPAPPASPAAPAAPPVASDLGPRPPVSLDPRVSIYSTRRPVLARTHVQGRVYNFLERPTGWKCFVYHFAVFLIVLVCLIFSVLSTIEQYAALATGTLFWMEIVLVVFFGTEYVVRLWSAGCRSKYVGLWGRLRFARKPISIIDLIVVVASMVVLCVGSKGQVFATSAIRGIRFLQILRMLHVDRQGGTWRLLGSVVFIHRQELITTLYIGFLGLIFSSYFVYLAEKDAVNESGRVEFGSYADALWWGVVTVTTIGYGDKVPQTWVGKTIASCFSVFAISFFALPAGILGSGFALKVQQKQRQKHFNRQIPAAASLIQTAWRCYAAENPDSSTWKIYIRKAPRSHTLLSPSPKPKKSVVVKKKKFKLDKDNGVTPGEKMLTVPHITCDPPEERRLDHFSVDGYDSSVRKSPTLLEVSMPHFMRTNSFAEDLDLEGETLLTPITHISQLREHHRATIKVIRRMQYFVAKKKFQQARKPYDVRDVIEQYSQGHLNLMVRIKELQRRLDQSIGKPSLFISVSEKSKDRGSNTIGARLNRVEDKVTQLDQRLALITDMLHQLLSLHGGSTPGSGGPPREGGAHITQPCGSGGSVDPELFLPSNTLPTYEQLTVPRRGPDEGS
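System: Stable KCNQ1 CHO-K1 line | Incubation: 90 min dye loading and 20 min compound exposure, both at room temperature | Measure: Ratio B score | Medium: Assay buffer for compound exposure, DMSO matched across wells | Compound dosing: Single-concentration screen | Probe or stimulus: K+/Tl+ depolarizing stimulus | Measured by: Kinetic FluxOR fluorescence, 10 s baseline plus 110 s post-stimulus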
hERG protect: shields human hERG channel from block by proarrhythmic agents; 0.51% of 310,000 active; AID 1511; CHO-hERG, FluxOR thallium flux, dofetilide IC70 present; activation (rescue from dofetilide block), less the hit threshold, % at 10 µM;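 active means activation above the mean of controls blocked by dofetilide plus 5 SD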;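 further: thallium influx through hERG after potassium depolarization seen as dye fluorescence rise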
Kir21 block: blocks the mouse Kir2.1 inward-rectifier potassium channel | P35561 | HEK293-Kir2.1, FluxOR thallium flux fluorescence; hits give low values | B-score at 10 µM | 0.85% of 310,000 active;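 active means fluorescence ratio B-score at or below minus 3 SD of library scores, with starting-brightness B-score within 2 SD, cut at about -4.2 in these data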;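 further: channel flux triggered by added potassium and thallium sulfate stimulus; B-score of peak minus minimum fluorescence over baseline after thallium stimulus; more negative B-score means stronger Kir2.1 block with less thallium influx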
KCNK3 inh: human KCNK3 channel inhibition, primary screen. B-score at 10 µM. CHO-KCNK3 thallium flux, FluxOR fluorescence; hits give low values. AID 602410. 0.84% of 340,000 active. O14649;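 active means B-score under library mean minus 4 SD, starting fluorescence ratio at most library mean plus 5 SD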;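 further: more negative B-score means stronger inhibition of thallium flux through KCNK3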
KCNQ1 inh: human KCNQ1 channel inhibition. P51787. CHO-K1 KCNQ1, FluxOR thallium flux fluorescence; hits give high values. B-score at 10 µM. 1.3% of 310,000 active. AID 2642;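 active means compounds whose thallium flux B-score, printed positive for inhibition, exceeds three library SD while starting fluorescence stays within three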;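 further: channel opened by potassium depolarization with thallium stimulus after 20 min compound exposure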
KCNK9 block: human KCNK9 channel inhibition; 1.2% of 310,000 active; B-score at 10 µM; AID 488922; HEK293 KCNK9, FluxOR thallium flux fluorescence; hits give low values;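 active means ratio B-score over 3 SD below the library mean, with starting fluorescence within 5 SD of its mean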;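 further: negative B-score means less thallium flux so channel inhibition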
Numbers stand for hits; – = inactive; · = no result given. Only some compounds are listed: those with a hit (about 3.7% of all), similar ones and a draw of the others.

SMILES	KCNQ1 pot	hERG protect	Kir21 block	KCNK3 inh	KCNQ1 inh	KCNK9 block
CCOc1ccc(S(=O)(=O)N2CCCC(C(=O)N3CCN(CC)CC3)C2)cc1Cl (configuration not stated)	–	–	–	–	–	–
COc1cc(NC(=O)c2cc(OC)c(OC)c(OC)c2)cc(-n2cnnn2)c1	–	–	–	–	–	–
COc1ccc(C(=O)OCC(=O)N2CCN(S(=O)(=O)c3ccc(C)cc3)CC2)cc1[N+](=O)[O-]	·	·	·	–	·	·
COc1ccc2oc(C(=O)NCC(c3ccco3)N(C)C)c(C)c2c1 (configuration not stated)	–	–	–	–	–	–
CSCCC(NC(=O)c1ccco1)c1nc2ccccc2[nH]1 (configuration not stated)	–	–	–	–	–	–
COc1ccc2c(c1)c(/C=C/c1cc[n+](C)cc1)cn2C	–	–	–	–	–	-8
O=C(Nc1ccc(Cl)cc1)N(C1=NCCC1)c1ccc(OC(F)F)cc1	–	–	–	–	6	–
O=C(COC(=O)COc1cccc(C(F)(F)F)c1)Nc1ccc(N2CCOCC2)cc1	·	·	·	–	·	·
CCN(CC)CCN1C(=O)c2ccccc2NC1c1ccccc1F (configuration not stated)	–	5.1	–	–	–	–
CCOc1ccc(-c2c[n+]3c(n2-c2ccccc2)CCCCC3)cc1	–	–	–	–	7	–
Cc1cccc(OCC(=O)N(Cc2nnc(-c3ccccc3Cl)o2)C2CC2)c1	·	·	·	–	·	·
COC(=O)C1=C(C)N(Cc2ccccc2)C(=NCc2cccc(C(F)(F)F)c2)N[C@H]1c1cccc(C(F)(F)F)c1	·	·	·	–	·	·
Cc1cc(C)n(CCC(=O)N/N=C/c2ccc(Cl)c([N+](=O)[O-])c2)n1	–	–	–	–	7	–
C#CC(CC)(CC)NC(=O)c1nn(-c2ccccc2Cl)c(C)cc1=O	–	–	–	–	–	–
CCC(=O)NC1=C(Cl)C(=O)C(NC(=O)CC)=C(Cl)C1=O	·	·	·	-11	·	·
CCC(=O)Nc1ccccc1C(=O)OCC(=O)c1cccc2ccccc12	–	–	–	-11	–	-7.3
COc1cccc(CN(C)C(=O)c2ccc(OCC(=O)Nc3cccc(C(F)(F)F)c3)c(OC)c2)c1	–	–	–	–	9	–
Cc1ccc([N+](=O)[O-])cc1NC(=O)c1ccc(C(C)(C)C)cc1	–	–	–	–	9	–
NS(=O)(=O)c1ccc(NC(=O)c2cccc3cc4ccccc4nc23)cc1	·	·	·	–	·	·
O=C(NNC(=O)c1cc(Cl)ccc1O)c1cccc(S(=O)(=O)N2CCOCC2)c1	–	–	–	–	–	–
CC(C(Sc1ccccc1N)c1ccccc1)[N+](=O)[O-] (configuration not stated)	–	–	-7.2	–	–	–
O=C(C=Cc1ccc2c(c1)OCO2)c1ccccc1	·	·	·	–	·	·
CCOc1ccc(NS(=O)(=O)c2ccc3c(c2)n(C)c(=O)n3C)cc1	–	–	–	–	–	–
c1ccc(COc2ccc(CNCc3cccs3)cc2)cc1	–	–	-13.5	–	–	–
CCOC(=O)c1sc(=NC(=O)c2cccc(C)c2)n(C)c1C	–	5.7	–	–	–	–
SMILES	KCNQ1 pot	hERG protect	Kir21 block	KCNK3 inh	KCNQ1 inh	KCNK9 block
COc1ccccc1NS(=O)(=O)c1cc(Cl)ccc1OC	–	–	-4.8	–	–	–
Cn1cc([N+](=O)[O-])c(C(=O)N/N=C/c2ccccc2)n1	–	4.7	–	–	–	–
Cc1cccc(C)c1NC(=O)CNC(=O)Cc1ccccc1[N+](=O)[O-]	–	–	–	–	–	–
COc1ccc(F)c(CN(C)CC2CCCN(CCc3ccc(F)cc3)C2)c1 (configuration not stated)	–	–	-9.75	–	–	–
C/C(=N\Nc1nc(N2CCCCCC2)nc(N2CCCCCC2)n1)c1ccccc1	–	–	–	–	14	–
Cc1nn(-c2ccccc2)c(Cl)c1C1C(C#N)=C(N)OC2=C1C(=O)CCC2 (configuration not stated)	–	5.4	–	–	–	–
Cc1noc(C)c1CSc1nnc2scc(-c3ccccc3)n12	–	–	-5.2	–	–	–
COc1ccc(NC(=O)c2sc3nc(C)cc(C)c3c2N)cc1	–	4.8	–	–	–	–
COc1ccc(Br)cc1CN(C)CC(=O)NCCc1ccc(S(N)(=O)=O)cc1	–	–	-4.7	–	–	–
Cc1ccc(NC(=O)c2cc([N+](=O)[O-])ccc2NCc2cccnc2)cc1	–	–	–	–	–	–
COc1ccc(C(=O)Nc2ccc(CN3CCOCC3)cc2)cc1Br	–	–	-5.26	–	–	–
O=C(NCCc1ccc(F)cc1)C1CCN(C(=O)Nc2ccccc2)CC1	·	·	·	–	·	·
Cc1cc([N+](=O)[O-])ccc1NC(=O)c1cccc(NC(=O)C(C)C)c1	–	–	–	–	–	–
Cc1ccc(-c2c(=O)n(O)c3ccccc3[n+]2[O-])cc1	17	–	–	–	–	–
CCN(Cc1ccccc1)CC(O)COC(c1ccc(OC)cc1)c1ccc(OC)cc1 (configuration not stated)	–	–	-8.8	–	–	–
Cc1cc2cc(CNC(=S)Nc3ccc(OC(F)(F)F)cc3)ccc2[nH]1	–	–	–	–	–	–
CC(C)[C@H](NC(=O)c1ccccc1Cl)C(=O)OCC(=O)NCc1ccc2c(c1)OCO2	·	·	·	–	·	·
COc1ccc(S(=O)(=O)Nc2cc(C(C)C)c(O)cc2C)cc1	–	–	–	–	–	–
C#CCOCCOCCOCCNc1nc(N2CCN(C(=O)[C@H](CCCCN)n3cc(CN)nn3)CC2)nc(N2CCN(C(=O)[C@H](CC(N)=O)n3cc(C(N)[C@H](C)CC)nn3)CC2)n1 (some centres not stated)	·	·	·	–	·	·
COCCNC(=S)Nc1ccc(Cl)c(Cl)c1	–	–	–	–	6	–
CC(NCC(O)COCCC12CC3CC(CC(C3)C1)C2)c1ccccc1 (configuration not stated)	–	–	-12	–	8	–
CCN(CC)c1ccc(/C=N/NC(=O)c2nnn(-c3nonc3N)c2C(C)C)c(O)c1	–	–	–	–	7	–
O=C(COc1ccc2ccccc2c1)N[C@@H](C(=O)O)c1ccc(O)cc1	–	–	–	–	–	–
COc1ccc(S(=O)(=O)N2CCCCCC2)cc1C(=O)N(C)Cc1ccc(Cl)cc1Cl	–	–	–	–	–	–
S=C(Nc1ccccc1)N1CCc2ccccc21	–	–	–	–	–	–
CCN1C(=NCc2cccc(Cl)c2)N[C@@H](c2cccc(F)c2)C(C(=O)OC)=C1C	–	–	-4.5	–	–	–
CCN1Cc2c(/C=C/c3ccccc3)nc3ccc(OC)cc3c2N(c2cccc(Cl)c2)C1	–	–	-13	–	–	–
N#Cc1c(-n2cccc2/C=N/O)sc2c1CCCC2	–	–	-9.8	–	–	–
CC(C)(C)NC(=O)COC(=O)c1ccc(Cl)c(S(N)(=O)=O)c1	–	–	–	–	–	–
Cc1ccc(C(=O)NN2C(=O)C3C(C2=O)C2C=CC3C23CC3)cc1 (configuration not stated)	–	–	–	–	–	–

Screening results deposited in PubChem by Johns Hopkins Ion Channel Center.
